Measurements taken from ChEMBL document CHEMBL3297731, “The design and discovery of water soluble 4-substituted-2,6-dimethylfuro[2,3-d]pyrimidines as multitargeted receptor tyrosine kinase inhibitors and microtubule targeting antitumor agents” (Bioorg Med Chem, 2014).
Calls of active or inactive are those of the source. The calls are words filed in the database; no cut-off is given here.

Key:
[1] = molecular target: Epidermal growth factor receptor (Homo sapiens, UniProt P00533); type: cell-based, A-431
Sequence of Epidermal growth factor receptor (P00533 whole entry): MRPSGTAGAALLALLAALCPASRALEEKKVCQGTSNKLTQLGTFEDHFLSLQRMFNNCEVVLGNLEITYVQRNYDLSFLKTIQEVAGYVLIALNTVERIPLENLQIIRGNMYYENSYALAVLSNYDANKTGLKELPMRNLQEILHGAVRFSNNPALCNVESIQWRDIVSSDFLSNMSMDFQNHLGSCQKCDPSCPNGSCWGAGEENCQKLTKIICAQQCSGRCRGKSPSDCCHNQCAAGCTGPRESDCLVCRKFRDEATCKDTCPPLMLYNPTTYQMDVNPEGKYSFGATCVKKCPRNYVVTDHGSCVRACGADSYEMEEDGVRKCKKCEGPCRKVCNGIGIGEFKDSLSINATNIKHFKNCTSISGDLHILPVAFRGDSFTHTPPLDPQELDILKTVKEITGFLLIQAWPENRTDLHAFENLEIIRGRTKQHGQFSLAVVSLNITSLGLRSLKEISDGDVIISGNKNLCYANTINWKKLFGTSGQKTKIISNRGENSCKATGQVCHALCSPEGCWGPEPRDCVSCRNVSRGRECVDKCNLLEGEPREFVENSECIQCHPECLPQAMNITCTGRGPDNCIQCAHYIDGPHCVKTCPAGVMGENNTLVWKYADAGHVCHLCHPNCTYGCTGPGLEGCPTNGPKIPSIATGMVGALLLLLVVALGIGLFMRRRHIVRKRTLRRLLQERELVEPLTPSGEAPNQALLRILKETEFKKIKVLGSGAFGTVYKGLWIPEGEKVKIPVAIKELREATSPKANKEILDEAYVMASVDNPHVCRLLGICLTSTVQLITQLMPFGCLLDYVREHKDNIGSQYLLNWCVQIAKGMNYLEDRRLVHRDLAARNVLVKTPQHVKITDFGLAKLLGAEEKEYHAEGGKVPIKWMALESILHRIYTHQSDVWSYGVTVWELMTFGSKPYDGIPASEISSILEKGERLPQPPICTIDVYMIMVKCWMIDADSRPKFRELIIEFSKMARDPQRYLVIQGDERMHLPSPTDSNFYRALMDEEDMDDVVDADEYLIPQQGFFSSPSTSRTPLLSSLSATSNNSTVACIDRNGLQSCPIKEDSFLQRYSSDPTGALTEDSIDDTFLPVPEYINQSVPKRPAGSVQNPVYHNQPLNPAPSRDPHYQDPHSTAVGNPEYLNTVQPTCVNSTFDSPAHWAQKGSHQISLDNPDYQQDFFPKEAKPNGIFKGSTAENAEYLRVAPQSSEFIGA

Chorioallantoic membrane = assay: Antiangiogenic activity in fertile leghorn chicken egg Chorioallantoic membrane assessed as inhibition of human VEGF-165/bFGF-induced angiogenesis after 48 hrs by CAM assay; type: functional, tissue-based; settings: Gallus gallus
[2] = molecular target: Platelet-derived growth factor receptor beta (Homo sapiens, UniProt P09619); assay: Inhibition of PDGFRbeta in human SH-SY5Y cells by phosphotyrosine ELISA assay; type: cell-based
Sequence of Platelet-derived growth factor receptor beta (P09619 whole entry): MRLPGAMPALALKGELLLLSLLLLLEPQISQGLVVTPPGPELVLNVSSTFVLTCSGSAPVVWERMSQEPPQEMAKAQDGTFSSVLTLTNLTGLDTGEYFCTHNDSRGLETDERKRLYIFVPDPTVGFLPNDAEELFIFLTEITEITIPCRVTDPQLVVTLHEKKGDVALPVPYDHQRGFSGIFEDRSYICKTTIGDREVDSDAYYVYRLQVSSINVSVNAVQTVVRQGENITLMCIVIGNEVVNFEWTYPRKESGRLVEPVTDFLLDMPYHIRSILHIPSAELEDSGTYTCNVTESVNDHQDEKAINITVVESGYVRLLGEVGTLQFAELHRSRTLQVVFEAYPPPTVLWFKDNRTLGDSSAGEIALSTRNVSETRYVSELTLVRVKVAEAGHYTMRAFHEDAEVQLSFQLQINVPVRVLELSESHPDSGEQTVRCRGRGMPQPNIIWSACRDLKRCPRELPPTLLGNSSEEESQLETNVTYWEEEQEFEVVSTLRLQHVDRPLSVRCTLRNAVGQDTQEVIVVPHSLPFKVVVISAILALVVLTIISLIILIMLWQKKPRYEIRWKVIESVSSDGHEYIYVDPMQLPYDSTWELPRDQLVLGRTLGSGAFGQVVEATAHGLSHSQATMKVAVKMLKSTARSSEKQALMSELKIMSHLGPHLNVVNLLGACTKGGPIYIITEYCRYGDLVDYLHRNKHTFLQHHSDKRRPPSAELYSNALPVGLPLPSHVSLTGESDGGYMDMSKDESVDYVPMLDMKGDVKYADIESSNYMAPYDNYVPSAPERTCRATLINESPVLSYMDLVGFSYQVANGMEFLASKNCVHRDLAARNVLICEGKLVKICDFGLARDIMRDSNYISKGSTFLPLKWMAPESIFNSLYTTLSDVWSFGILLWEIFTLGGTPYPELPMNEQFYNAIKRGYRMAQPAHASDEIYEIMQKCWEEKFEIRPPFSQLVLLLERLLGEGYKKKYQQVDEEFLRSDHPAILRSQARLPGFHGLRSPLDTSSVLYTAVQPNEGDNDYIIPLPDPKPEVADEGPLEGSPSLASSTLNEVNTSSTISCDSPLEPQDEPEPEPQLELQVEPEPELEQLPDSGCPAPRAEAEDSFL

[3] = molecular target: Vascular endothelial growth factor receptor 2 (Homo sapiens, UniProt P35968); type: cell-based, U-251
Sequence of Vascular endothelial growth factor receptor 2 (P35968 whole entry): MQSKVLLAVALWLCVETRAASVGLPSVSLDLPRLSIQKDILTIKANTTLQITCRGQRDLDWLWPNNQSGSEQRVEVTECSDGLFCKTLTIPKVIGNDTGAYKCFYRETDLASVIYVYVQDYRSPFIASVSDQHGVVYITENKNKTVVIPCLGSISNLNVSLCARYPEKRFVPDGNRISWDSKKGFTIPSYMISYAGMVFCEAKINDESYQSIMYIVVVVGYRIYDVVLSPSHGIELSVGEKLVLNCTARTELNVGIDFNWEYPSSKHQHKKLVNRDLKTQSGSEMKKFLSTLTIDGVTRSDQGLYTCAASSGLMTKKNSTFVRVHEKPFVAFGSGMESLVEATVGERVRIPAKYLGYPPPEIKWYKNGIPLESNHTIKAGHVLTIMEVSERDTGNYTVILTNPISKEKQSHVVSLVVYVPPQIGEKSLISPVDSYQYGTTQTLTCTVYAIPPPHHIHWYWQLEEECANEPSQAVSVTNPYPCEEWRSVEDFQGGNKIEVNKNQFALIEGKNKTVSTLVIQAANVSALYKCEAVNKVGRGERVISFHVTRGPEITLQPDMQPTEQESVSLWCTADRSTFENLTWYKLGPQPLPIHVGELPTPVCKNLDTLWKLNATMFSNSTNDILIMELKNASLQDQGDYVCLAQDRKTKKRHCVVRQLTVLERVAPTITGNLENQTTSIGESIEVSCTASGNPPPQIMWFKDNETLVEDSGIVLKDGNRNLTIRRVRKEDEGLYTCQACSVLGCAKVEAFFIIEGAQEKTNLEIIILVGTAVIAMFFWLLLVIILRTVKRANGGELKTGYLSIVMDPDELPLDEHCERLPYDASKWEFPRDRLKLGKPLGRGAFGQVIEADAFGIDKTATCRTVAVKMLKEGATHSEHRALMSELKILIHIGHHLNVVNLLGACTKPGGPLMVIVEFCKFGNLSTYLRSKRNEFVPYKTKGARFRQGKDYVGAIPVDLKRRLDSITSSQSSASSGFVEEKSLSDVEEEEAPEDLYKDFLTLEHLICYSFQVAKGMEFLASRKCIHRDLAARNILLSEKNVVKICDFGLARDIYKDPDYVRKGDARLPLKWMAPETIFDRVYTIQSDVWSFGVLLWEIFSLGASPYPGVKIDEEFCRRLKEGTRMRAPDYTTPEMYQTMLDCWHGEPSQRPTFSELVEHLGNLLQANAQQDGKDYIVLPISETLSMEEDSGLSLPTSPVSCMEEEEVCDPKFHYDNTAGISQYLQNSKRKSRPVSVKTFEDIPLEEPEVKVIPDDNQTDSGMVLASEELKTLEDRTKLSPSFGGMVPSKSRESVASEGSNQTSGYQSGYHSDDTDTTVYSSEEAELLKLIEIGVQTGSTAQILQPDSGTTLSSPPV

MDA-MB-435 [4] = assay: Cytotoxicity against human MDA-MB-435 cells; type: functional, cell-based
HUVEC = assay: Cytotoxicity against HUVEC; type: cell-based; settings: Homo sapiens
MCF7 [5] = assay: Cytotoxicity against human ER-positive MCF7 cells; type: functional, cell-based
MDA-MB-231 = assay: Cytotoxicity against human triple negative MDA-MB-231 cells; type: functional, cell-based
MCF7 [6] = assay: Cytotoxicity against human taxoid-resistant MCF7 cells; type: functional, cell-based
MDA-MB-468 = assay: Cytotoxicity against human triple negative MDA-MB-468 cells; type: functional, cell-based
4T1 [7] = assay: Cytotoxicity against mouse triple negative 4T1 cells; type: functional, cell-based
4T1 [8] = assay: Antitumor activity against luciferase/GFP-tagged mouse 4T1 cells allografted in BALBc/J mouse assessed as reduction in primary tumor growth at 35 mg/kg twice weekly starting at day 7 and continuing to day 32; type: functional, organism-based; set-up: dose 35 mg/kg
Procedure, shortened: (§1)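 750 4T1-Luc2/GFP cells (>98% GFP+) in PBS/1 mM EDTA implanted into fat pad #4 of 8 wk female BALB/c mice. MTD doses given twice weekly (docetaxel weekly), day 7 to day 32; DMSO/solutol-15/D5W vehicle. Calipers, ellipsoid volume; weights before each dose; 7-10 mice per group; lungs imaged fresh by fluorescence at day 33.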

in vivo = settings: BALBc/J, mouse
HeLa [9] = assay: Antiproliferative activity against human HeLa cells; type: functional, cell-based
SK-OV-3 [10] = assay: Antiproliferative activity against human SKOV3 cells expressing MDR1/M-6-6; type: functional, cell-based
HeLa [11] = assay: Antiproliferative activity against human HeLa cells expressing beta3-tubulin; type: functional, cell-based
MDA-MB-435 [12] = assay: Antiproliferative activity against human MDA-MB-435 cells; type: functional, cell-based
SK-OV-3 [13] = assay: Antiproliferative activity against human SKOV3 cells; type: functional, cell-based
A-431 = assay: Cytotoxicity against human A431 cells by SRB assay; type: functional, cell-based
Mus musculus [14] = assay: Toxicity in human MDA-MB-435 cells […] assessed as increase in body weight at 50 mg/kg; type: organism-based; set-up: dose 50 mg/kg; settings: in vivo
Mus musculus [15] = assay: Toxicity in luciferase/GFP-tagged mouse 4T1 cells allografted in BALBc/J mouse assessed as body weight loss at 50 mg/kg twice weekly starting at day 7 and continuing to day 32; type: organism-based; set-up: dose 50 mg/kg; settings: in vivo
Procedure, shortened: as §1

HeLa [16] = assay: Cell cycle arrest in human HeLa cells assessed as effect on accumulation at G1 phase at 40 to 50 nM after 18 hrs by flow cytometric analysis; type: functional, cell-based
Procedure, shortened: (§2)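 HeLa cells allowed to adhere 24 h, then drug-treated (18 h per legend; harvest stated 24 h in methods). Stained with Krishan's reagent; DNA content measured by flow cytometry.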

HeLa [17] = assay: Cell cycle arrest in human HeLa cells assessed as accumulation at G2/M phase at 40 to 50 nM after 18 hrs by flow cytometric analysis; type: functional, cell-based
Procedure, shortened: as §2

4T1 [18] = assay: Antitumor activity against luciferase/GFP-tagged mouse 4T1 cells allografted in BALBc/J mouse assessed as reduction in number of lung metastases at 50 mg/kg twice weekly starting at day 7 and continuing to day 32; type: functional, organism-based; set-up: dose 50 mg/kg
Procedure, shortened: as §1

[19] = test system: MDA-MB-435 (Homo sapiens); assay: Induction of apoptosis in human MDA-MB-435 cells assessed as PARP cleavage at 75 nM after 18 to 36 hrs by Western blot analysis
Tubulin (Sus scrofa) = Tubulin (Sus scrofa) (UniProt P02554+P02550); settings: 5 uM
Sequence of Tubulin (Sus scrofa) (P02550 whole entry, looked up): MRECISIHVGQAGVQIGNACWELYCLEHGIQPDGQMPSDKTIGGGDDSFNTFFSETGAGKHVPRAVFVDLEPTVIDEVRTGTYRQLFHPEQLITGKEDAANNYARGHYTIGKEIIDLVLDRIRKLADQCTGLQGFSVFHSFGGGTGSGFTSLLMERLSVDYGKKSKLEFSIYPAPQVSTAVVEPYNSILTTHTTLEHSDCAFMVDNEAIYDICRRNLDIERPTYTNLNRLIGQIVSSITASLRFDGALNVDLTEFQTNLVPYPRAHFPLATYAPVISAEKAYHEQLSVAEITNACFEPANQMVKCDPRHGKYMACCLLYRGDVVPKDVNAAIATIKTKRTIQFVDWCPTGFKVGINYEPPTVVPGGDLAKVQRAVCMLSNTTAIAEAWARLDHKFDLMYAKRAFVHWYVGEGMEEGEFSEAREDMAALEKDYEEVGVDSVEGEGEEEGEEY
Sequence of Tubulin (Sus scrofa) (P02554 whole entry, looked up): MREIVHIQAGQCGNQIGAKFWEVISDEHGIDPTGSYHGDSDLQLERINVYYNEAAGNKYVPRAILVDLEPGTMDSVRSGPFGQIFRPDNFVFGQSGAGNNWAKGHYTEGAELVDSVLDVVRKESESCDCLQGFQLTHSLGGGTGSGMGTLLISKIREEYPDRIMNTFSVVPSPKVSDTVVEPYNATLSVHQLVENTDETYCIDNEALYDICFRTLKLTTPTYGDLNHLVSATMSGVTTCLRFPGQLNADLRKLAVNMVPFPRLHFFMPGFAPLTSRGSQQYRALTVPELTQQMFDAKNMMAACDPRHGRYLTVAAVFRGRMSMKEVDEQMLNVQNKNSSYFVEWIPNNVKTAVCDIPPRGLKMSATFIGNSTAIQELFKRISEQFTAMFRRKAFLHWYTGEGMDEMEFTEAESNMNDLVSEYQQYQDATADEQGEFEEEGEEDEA

[20] = test system: MDA-MB-435 (Homo sapiens); assay: Induction of apoptosis in human MDA-MB-435 cells assessed as PARP cleavage at 75 nM after 18 hrs by Western blot analysis
4T1 [21] = assay: Antitumor activity against luciferase/GFP-tagged mouse 4T1 cells allografted in BALBc/J mouse assessed as reduction in primary tumor growth at 50 mg/kg twice weekly starting at day 7 and continuing to day 32; type: functional, organism-based; set-up: dose 50 mg/kg
Procedure, shortened: as §1

MDA-MB-435 [22] = assay: Antitumor activity against human MDA-MB-435 cells […] assessed as decrease in tumor vascular density at 50 mg/kg by CD31/PECAM-1 immunohistochemical staining; type: functional, organism-based; set-up: dose 50 mg/kg
MDA-MB-435 [23] = assay: Antitumor activity against human MDA-MB-435 cells […] assessed as decrease in tumor growth at 50 mg/kg relative to untreated control; type: functional, organism-based; set-up: dose 50 mg/kg
HeLa [24] = assay: Cell cycle arrest in human HeLa cells assessed as accumulation at G2/M phase after 18 hrs by flow cytometric analysis; type: functional, cell-based
Procedure, shortened: as §2

4T1 [25] = assay: Antitumor activity against luciferase/GFP-tagged mouse 4T1 cells allografted in BALBc/J mouse assessed as reduction in tumor size at 50 mg/kg twice weekly starting at day 7 and continuing to day 32; type: functional, organism-based; set-up: dose 50 mg/kg
Procedure, shortened: as §1

[26] = Growth inhibition of human MOLT4 cells by SRB assay; type: functional; settings: MOLT-4
Tubulin = Tubulin (Sus scrofa, UniProt P02554+P02550); assay: Inhibition of pig brain tubulin polymerization by spectrophotometric analysis

Cc1nc(Nc2cccc3[nH]ccc23)c2cc(C)oc2n1
IC50 [1]: 90.2 nM | IC50 (Chorioallantoic membrane): 22600 nM | IC50 [2]: 28.3 nM | IC50 [3]: 102 nM

CCN(CC)CCNC(=O)c1c(C)[nH]c(/C=C2\C(=O)Nc3ccc(F)cc32)c1C [SUNITINIB]
IC50 (MDA-MB-435 [4]): 9.7 nM | IC50 (HUVEC): 11.8 nM | IC50 (MCF7 [5]): 27.1 nM | IC50 (MDA-MB-231): 22.3 nM | IC50 (MCF7 [6]): 29.3 nM | IC50 (MDA-MB-468): 6.1 nM | IC50 (4T1 [7]): 16 nM

CC(=O)O[C@@]12CO[C@@H]1C[C@H](O)[C@@]1(C)C(=O)[C@H](O)C3=C(C)[C@@H](OC(=O)[C@H](O)[C@@H](NC(=O)OC(C)(C)C)c4ccccc4)C[C@@](O)([C@@H](OC(=O)c4ccccc4)[C@H]21)C3(C)C.O.O.O [DOCETAXEL]
inhibition (4T1 [8]): Active | IC50 (MDA-MB-435 [4]): 2.7 nM | IC50 (HUVEC): 56.7 nM | IC50 (MCF7 [5]): 59.3 nM | IC50 (MDA-MB-231): 16 nM | IC50 (MCF7 [6]): > 1000 nM | IC50 (MDA-MB-468): 69.1 nM | MTD (in vivo): 35 mg/kg | IC50 (4T1 [7]): 63.4 nM

Cc1nc(Nc2ccc(Cl)cc2)c2cc(C)oc2n1
IC50 [1]: 102 nM | IC50 [3]: 70.2 nM

CCN(c1ccc(OC)cc1)c1nc(C)nc2oc(C)cc12
IC50 (HeLa [9]): 167 nM | IC50 [1]: 70.7 nM | IC50 (SK-OV-3 [10]): 270 nM | IC50 (HeLa [11]): 206 nM | IC50 (Chorioallantoic membrane): 19200 nM | IC50 (MDA-MB-435 [12]): 137 nM | IC50 [2]: 27.1 nM | IC50 (SK-OV-3 [13]): 228 nM | IC50 [3]: 10.6 nM

COc1cccc2c1C(=O)c1c(O)c3c(c(O)c1C2=O)C[C@@](O)(C(=O)CO)C[C@@H]3O[C@H]1C[C@H](N)[C@H](O)[C@H](C)O1 [DOXORUBICIN]
IC50 (A-431): 1.35 nM

COc1ccc(N(c2nc(C)nc3oc(C)cc23)C(C)C)cc1
IC50 (HeLa [9]): 2900 nM | IC50 [1]: 84.4 nM | IC50 (SK-OV-3 [10]): 7400 nM | IC50 (HeLa [11]): 4070 nM | IC50 (Chorioallantoic membrane): 18900 nM | IC50 (MDA-MB-435 [12]): 3000 nM | IC50 [2]: 23.1 nM | IC50 (SK-OV-3 [13]): 3800 nM | IC50 [3]: 15.6 nM

Cc1nc(Nc2ccccc2)c2cc(C)oc2n1
IC50 [1]: 113 nM

COc1ccc(N(C)c2nc(C)nc3oc(C)cc23)cc1.Cl
IC50 (HeLa [9]): 40.6 nM | IC50 (HeLa [11]): 44.7 nM | Activity (Mus musculus [14]): Non-toxic | IC50 (MDA-MB-435 [12]): 47 nM | Activity (Mus musculus [15]): Non-toxic | IC50 (HUVEC): 172 nM | IC50 (SK-OV-3 [13]): […] | IC50 (MCF7 [5]): 138 nM | IC50 (MDA-MB-231): 148 nM | IC50 (MCF7 [6]): 130 nM | IC50 (MDA-MB-468): 7.1 nM | MTD (in vivo): 50 mg/kg | IC50 (4T1 [7]): 97.9 nM

C#Cc1cccc(Nc2nc(C)nc3oc(C)cc23)c1
IC50 [1]: 30 nM | IC50 (Chorioallantoic membrane): 18200 nM | IC50 [2]: 16.2 nM | IC50 [3]: 76.3 nM

COc1ccc(N(C)c2nc(C)nc3oc(C)cc23)cc1 [listing 1 of 2 here]
Activity (HeLa [16]): inactive | Activity (HeLa [17]): Active | inhibition (4T1 [18]): Active | Activity [19]: Active | inhibition (Tubulin (Sus scrofa)): 86% | Activity [20]: Active | inhibition (4T1 [21]): Active | Activity (MDA-MB-435 [22]): Active | inhibition (MDA-MB-435 [23]): Active | inhibition (HeLa [24]): Dose-dependent effect | inhibition (4T1 [25]): Active

CCCCN(c1ccc(OC)cc1)c1nc(C)nc2oc(C)cc12
IC50 (HeLa [9]): > 10000 nM | IC50 [1]: 340 nM | IC50 (SK-OV-3 [10]): > 10000 nM | IC50 (HeLa [11]): > 10000 nM | IC50 (Chorioallantoic membrane): 32600 nM | IC50 (MDA-MB-435 [12]): > 10000 nM | IC50 [2]: 56.5 nM | IC50 (SK-OV-3 [13]): > 10000 nM | IC50 [3]: 34.4 nM

Cc1nc(Nc2ccc(C(F)(F)F)cc2)c2cc(C)oc2n1
IC50 [1]: 122 nM | IC50 [2]: 66.1 nM | IC50 [3]: 66.2 nM

COc1ccc(Nc2nc(C)nc3oc(C)cc23)cc1
IC50 [1]: 42.2 nM | IC50 [2]: 63.5 nM | IC50 [3]: 43.1 nM

CS(=O)(=O)CCNCc1ccc(-c2ccc3ncnc(Nc4ccc(OCc5cccc(F)c5)c(Cl)c4)c3c2)o1 [LAPATINIB]
IC50 (MDA-MB-435 [4]): 29.7 nM | IC50 (MCF7 [5]): 64.9 nM | IC50 (MDA-MB-231): 20 nM | IC50 (MDA-MB-468): 83.2 nM | IC50 (4T1 [7]): 10.4 nM

Cc1nc(Nc2cccc3ccccc23)c2cc(C)oc2n1
IC50 [1]: 145 nM | IC50 [3]: 32.2 nM

COc1ccc(N(C)c2nc(C)nc3oc(C)cc23)cc1 [listing 2 of 2 here]
GI50 [26]: 67.9 nM | IC50 (Tubulin): 1900 nM

CC(=O)O[C@H]1C(=O)[C@@]2(C)[C@H]([C@H](OC(=O)c3ccccc3)[C@]3(O)C[C@H](OC(=O)[C@H](O)[C@@H](NC(=O)c4ccccc4)c4ccccc4)C(C)=C1C3(C)C)[C@]1(OC(C)=O)CO[C@@H]1C[C@@H]2O [PACLITAXEL]
IC50 (MDA-MB-435 [12]): 1.93 nM

CCCN(c1ccc(OC)cc1)c1nc(C)nc2oc(C)cc12
IC50 (HeLa [9]): 1240 nM | IC50 (SK-OV-3 [10]): 3400 nM | IC50 (HeLa [11]): 1500 nM | IC50 (Chorioallantoic membrane): 16700 nM | IC50 (MDA-MB-435 [12]): 1400 nM | IC50 [2]: 29.9 nM | IC50 (SK-OV-3 [13]): 1600 nM | IC50 [3]: 8.5 nM

Cc1nc(Nc2ccc(F)c(Cl)c2)c2cc(C)oc2n1
IC50 [1]: 30.2 nM | IC50 [3]: 58.2 nM
